These results are taken from ChEMBL document CHEMBL1153929, “Exploration and synthesis of curcumin analogues with improved structural stability both in vitro and in vivo as cytotoxic agents” (Bioorg Med Chem, 2009).

Structures are written as SMILES.

The subject of one series is KB (human). Kind of series: Cytotoxicity against human KB cells after 72 hrs by MTT assay.
For a further series, the system named is HeLa. Nature of the series: Cytotoxicity against human HeLa cells after 72 hrs by MTT assay. The format is functional, cell-based. Summed up: (§1)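 Cells were plated at 5000 per well in 1640 medium with 5% heat-inactivated calf serum and penicillin/streptomycin, at 37 °C and 5% CO2. After 24 h, compounds in DMSO were added at final 100, 33.3, 11.1 and 3.7 µg/ml for 72 h. MTT (5 mg/ml in 0.9% NaCl) was then added for 3 h, the formazan dissolved in DMSO, and absorbance read at 570 nm.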

Series [1] is described as follows: Hydrolytic stability assessed as compound degradation at 2 mg in sodium dihydrogen phosphate buffered 0.3% sodium carboxymethylcellulose solution at pH 7.4 after 45 hrs by HPLC. The format is physicochemical. The conditions noted are these: read-out: Activity. An outline of the steps:
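2 mg of sample was vortexed into 1 ml of 0.3% (w/v) CMCNa solution in phosphate buffer at pH 7.4 and kept in the dark at 37 °C. HPLC peak areas were recorded. Degradation = (area at 0 h − area at end time) / area at 0 h × 100%.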

Another series deals with PC-3. Kind of series: Cytotoxicity against human PC3 cells after 72 hrs by MTT assay. The format is functional, cell-based. The conditions noted are these: PC-3, 72 h. An outline of the steps:
as §1

The subject of another series is HL-60 (human). Nature of the series: Cytotoxicity against human HL60 cells after 72 hrs by MTT assay. The conditions noted are these: HL-60, 72 h.
Series [2] can be described thus: Cytotoxicity against human LS 174T cells after 72 hrs by MTT assay. The conditions noted are these: LS174T. The format is functional, cell-based. Summed up:
as §1

A further series deals with BGC-823. Kind of series: Cytotoxicity against human BGC823 cells after 72 hrs by MTT assay. The conditions noted are these: BGC-823, 72 h. The format is functional, cell-based. Summed up:
as §1

Turning to `COc1cc(/C=C2\CCC/C(=C\c3cc(OC)c(OC)c(OC)c3)C2=O)cc(OC)c1OC`, the IC50 in the series on KB (human) came out at 117 µM; with HeLa, 27.5 µM; with PC-3, 22.7 µM; in the series on HL-60 (human), 29.3 µM. In addition, the degraded at 45 h in series [1] amounted to 0%.

The compound `CCOc1ccc(/C=C2\CC/C(=C\c3ccc(OCC)cc3)C2=O)cc1` came in with an IC50 in the series with HeLa of 24 µM. In addition, in series [1], the degraded at 45 h was 0%.

On to `O=C1/C(=C/c2cccs2)CCC/C1=C\c1cccs1` [TENYLIDONE], for which, in the series with KB (human), the IC50 came to 86 µM. In addition, the degraded at 45 h in series [1] stood at 0%.

Take `Cn1cccc1/C=C1\CC/C(=C\c2cccn2C)C1=O`: in series [1], the degraded at 45 h was found to be 0%. The same compound displayed an IC50 in series [2] of 9.2 µM.

Consider `CCOc1ccc(/C=C2\CCC/C(=C\c3ccc(OCC)cc3)C2=O)cc1`, for which the degraded at 45 h in series [1] was 0%. Also, the concentration for half-maximal inhibition (IC50) stood at 85.8 µM in the series with HL-60 (human) and 5.6 µM in series [2].

Consider `O=C1/C(=C/c2ccc(Br)o2)CCC/C1=C\c1ccc(Br)o1`, for which the degraded at 45 h in series [1] was 0%. The IC50 in the series on PC-3 came to 21.8 µM; in the series on HL-60 (human), 65.8 µM.

For the compound `O=C1/C(=C/c2ccccc2C(F)(F)F)CCC/C1=C\c1ccccc1C(F)(F)F`, the IC50 came out at 54 µM with KB (human) and 46.3 µM in the series with HeLa. Besides, the degraded at 45 h in series [1] was 0%.

For the compound `Cc1ccsc1/C=C/C(=O)/C=C/c1sccc1C`, the degraded at 45 h in series [1] was found to be 0%. In the series on PC-3, this compound came in with an IC50 of 138 µM.

Take `Cc1ccc(C)c(/C=C2\CCC/C(=C\c3cc(C)ccc3C)C2=O)c1`: in the series with KB (human), it took 35.3 µM to reach half-maximal inhibition (IC50). The degraded at 45 h in series [1] was 0%.

`O=C(/C=C/c1ccccc1C(F)(F)F)/C=C/c1ccccc1C(F)(F)F`: the IC50 is less than 3.7 µM with KB (human), 0.35 µM in the series on PC-3 and less than 10 µM with HL-60 (human). Moreover, the degraded at 45 h in series [1] was 0%.

Regarding `CN(C)c1ccc(/C=C2\CC/C(=C\c3ccc(N(C)C)cc3)C2=O)cc1`, the degraded at 45 h in series [1] came to 0%.

For `O=C1/C(=C/c2ccc(Br)s2)CC/C1=C\c1ccc(Br)s1`, the degraded at 45 h in series [1] was 0%. The midpoint of inhibition in series [2], the IC50, lay at 9 µM.

For `O=C1/C(=C/C=C/c2ccccc2)CCC/C1=C\C=C\c1ccccc1`, the IC50 in the series on KB (human) is 29.4 µM; in the series with HeLa, 49.9 µM; in the series on PC-3, 61.5 µM; in series [2] it was 24.3 µM; with BGC-823 it was 15.6 µM. Moreover, the degraded at 45 h in series [1] came out at 0%.

`O=C1/C(=C/c2ccc3ccccc3c2)CC/C1=C\c1ccc2ccccc2c1`: the degraded at 45 h in series [1] turned out to be 0%. This compound also returned a half-maximal inhibitory concentration (IC50) in the series on BGC-823 of 38.1 µM.

`O=C(/C=C/c1ccc(O)cc1)/C=C/c1ccc(O)cc1`: the IC50 in the series on KB (human) is 41.5 µM; in the series with HeLa, 217 µM; with PC-3, 48.9 µM. Besides, in series [1], the degraded at 45 h worked out at 0%.

As to `COc1cc(/C=C/C(=O)/C=C/c2cc(OC)c(OC)c(OC)c2)cc(OC)c1OC`, the IC50 in the series on KB (human) is 98.7 µM; in the series with HeLa, 95 µM; with PC-3, 8.8 µM; in series [2], 148 µM. In series [1], the degraded at 45 h was determined as 0%.

Regarding `COc1cccc(/C=C2\CCC/C(=C\c3cccc(OC)c3OC)C2=O)c1OC`, the IC50 came out at 179 µM in the series with KB (human), 84.5 µM in series [2] and 55.3 µM in the series on BGC-823. The degraded at 45 h in series [1] came out at 0%.

Consider `O=C1/C(=C/c2cccc(Br)c2)CCC/C1=C\c1cccc(Br)c1`, for which the IC50 in the series on KB (human) came to 15.9 µM; in the series with HeLa it was 15.7 µM; in series [2], 11.5 µM. In series [1], the degraded at 45 h was 0%.

On to `COc1cc(/C=C2\CC/C(=C\c3cc(OC)c(OC)c(OC)c3)C2=O)cc(OC)c1OC`, for which the degraded at 45 h in series [1] came to 0%.

With `C=CCOc1ccc(/C=C/C(=O)/C=C/c2ccc(OCC=C)cc2)cc1`, the degraded at 45 h in series [1] worked out at 0%. Further, half-maximal inhibition in the series with HL-60 (human) (IC50) was put at 64.6 µM.

As to `C=CCOc1ccc(/C=C2\CCC/C(=C\c3ccc(OCC=C)c(OC)c3)C2=O)cc1OC`, the IC50 in the series on KB (human) amounted to 102 µM. Also, in series [1], the degraded at 45 h turned out to be 0%.

With `O=C(/C=C/c1ccccc1Cl)/C=C/c1ccccc1Cl`, the IC50 in the series on KB (human) stood at 59 µM; in the series on HL-60 (human), 8.6 µM. In series [1], the degraded at 45 h was 0%.

`Cc1ccc(/C=C2\CCC/C(=C\c3ccc(C)s3)C2=O)s1`: the values for the IC50 with KB (human) and in the series on PC-3 were 249 µM and 77.6 µM, respectively. Besides, the degraded at 45 h in series [1] came to 0%.

In the case of `O=C(/C=C/C=C/c1ccccc1)/C=C/C=C/c1ccccc1`, the degraded at 45 h in series [1] was determined as 0%. In the series with HL-60 (human), this compound returned an IC50 of 36.5 µM.

Turning to `O=C(/C=C/c1ccc(F)cc1)/C=C/c1ccc(F)cc1`, the IC50 turned out to be 94.6 µM in the series on KB (human), 15.2 µM with PC-3 and 98.8 µM in series [2]. Besides, the degraded at 45 h in series [1] was found to be 0%.

On to `O=C(/C=C/c1ccc(OC2CCCCO2)cc1)/C=C/c1ccc(OC2CCCCO2)cc1` (configuration not stated), for which the degraded at 45 h in series [1] came out at 0%. The IC50 with PC-3 stood at 43.4 µM; in the series on HL-60 (human), 0.3 µM.

As to `O=C1/C(=C/c2ccc(OC3CCCCO3)cc2)CCC/C1=C\c1ccc(OC2CCCCO2)cc1` (configuration not stated), the degraded at 45 h in series [1] is 0%. The IC50 in the series on HL-60 (human) worked out at 134 µM; in series [2], 3.9 µM.

For the compound `C=CCOc1cc(/C=C2\CC/C(=C\c3ccc(OC)c(OCC=C)c3)C2=O)ccc1OC`, in series [1], the degraded at 45 h stood at 0%. Moreover, in the series on BGC-823, the IC50 amounted to 32.6 µM.

On to `O=C1/C(=C/c2ccccc2Br)CCC/C1=C\c1ccccc1Br`, for which the IC50 in the series on KB (human) came out at 55.3 µM. In addition, the degraded at 45 h in series [1] stood at 0%.

For `Cn1cccc1/C=C1\CCC/C(=C\c2cccn2C)C1=O`, the IC50 with KB (human) is 2.3 µM. Also, the degraded at 45 h in series [1] was found to be 0%.

In the case of `O=C1/C(=C/c2ccccc2C(F)(F)F)CC/C1=C\c1ccccc1C(F)(F)F`, the values for the IC50 (with KB (human); in series [2]) were less than 9.34 µM and 213 µM, respectively. In addition, in series [1], the degraded at 45 h was determined as 0%.

For `COc1ccccc1/C=C/C(=O)/C=C/c1ccccc1OC`, the IC50 in the series on KB (human) was less than 12.6 µM; in the series with HeLa, 161 µM; with HL-60 (human), less than 12.6 µM. The degraded at 45 h in series [1] was 0%.

In the series on HeLa, `O=C1/C(=C/c2ccc(F)cc2)CC/C1=C\c1ccc(F)cc1` showed an IC50 of 1.2 µM. Moreover, the degraded at 45 h in series [1] turned out to be 0%.

As for `O=C1/C(=C/c2ccc(OC3CCCCO3)cc2)CC/C1=C\c1ccc(OC2CCCCO2)cc1` (configuration not stated), in the series on HeLa, 39.1 µM corresponded to half-maximal inhibition (IC50). Besides, the degraded at 45 h in series [1] stood at 0%.

The compound `C=CCOc1ccc(/C=C2\CCC/C(=C\c3ccc(OCC=C)cc3)C2=O)cc1` gave an IC50 in the series on KB (human) of 85.3 µM. Moreover, the degraded at 45 h in series [1] was found to be 0%.

For `COc1ccccc1/C=C1\CC/C(=C\c2ccccc2OC)C1=O`, the degraded at 45 h in series [1] is 0%. Moreover, the figures for the half-maximal inhibitory concentration (IC50) in the series with PC-3 and in the series on HL-60 (human) were 5.3 µM and 2.3 µM, respectively.

Turning to `O=C1/C(=C/c2ccc3c(c2)OCO3)CC/C1=C\c1ccc2c(c1)OCO2`, the degraded at 45 h in series [1] is 0%. The midpoint of inhibition with HL-60 (human), the IC50, lay at 225 µM.

In the series on KB (human), `CC(C)(C)c1ccc(/C=C2\CCC/C(=C\c3ccc(C(C)(C)C)cc3)C2=O)cc1` yielded an IC50 of 78.9 µM. In series [1], the degraded at 45 h stood at 0%.

`COc1cccc(/C=C2\CC/C(=C\c3cccc(OC)c3OC)C2=O)c1OC` gave an IC50 with HeLa of 249 µM. Further, in series [1], the degraded at 45 h is 0%.

Regarding `O=C1/C(=C/C=C/c2ccccc2)CC/C1=C\C=C\c1ccccc1`, the degraded at 45 h in series [1] was determined as 0%. The compound also registered an IC50 in the series with PC-3 of 117 µM.

With `O=C1/C(=C/c2ccccc2Cl)CC/C1=C\c1ccccc1Cl`, the results for the IC50 in the series on KB (human) and with HL-60 (human) were 96 µM and 87.2 µM, respectively. The degraded at 45 h in series [1] came to 0%.
